Experimental data: ChEMBL document CHEMBL4004811, “Enantiodivergence in the Biosynthesis of Bromotyrosine Alkaloids from Sponges?” (2017)
Active and inactive are the calls of the source. The calls are words filed in the database; no cut-off is given here.

Key:
Type in all cases: functional
[1] = test system: Escherichia coli; experiment: Antimicrobial activity against Escherichia coli ATCC 25922 after 18 hrs by MTT dye based TLC assay
Method in brief: (§1)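 Overlay TLC bioautography: compounds applied on TLC plates and overlaid with the bacterial culture. Activity is reported as the minimum inhibitory quantity (MIQ), in μg of compound.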

[2] = test system: Staphylococcus aureus; experiment: Antimicrobial activity against multidrug-resistant Staphylococcus aureus after 18 hrs by MTT dye based TLC assay
Method in brief: (§2)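 Overlay TLC bioautography: samples applied to TLC plates and overlaid with the bacterial culture. The panel covered three S. aureus strains and one E. coli strain. Activity is read as minimum inhibitory quantity (MIQ, μg per spot).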

[3] = test system: Staphylococcus aureus; experiment: Antimicrobial activity against methicillin-sensitive Staphylococcus aureus ATCC 29213 after 18 hrs by MTT dye based TLC assay; method in brief: as §1
[4] = test system: Staphylococcus aureus; experiment: Antimicrobial activity against methicillin-resistant Staphylococcus aureus ATCC BAA1026 after 18 hrs by MTT dye based TLC assay; method in brief: as §2

Row | Compound | Activity [1] | Activity [2] | Activity [3] | Activity [4] | MIC [3] [µg] | MIC [2] [µg] | MIC [4] [µg]
1 | CNCCCOc1c(Br)cc(CCNC(=O)/C(Cc2ccc(OC)c(Br)c2)=N/O)cc1Br | inactive | Active | Active | Active | – | – | –
2 | COc1ccc(C/C(=N\O)C(=O)NCCc2cc(Br)c(OCCCN(C)C)c(Br)c2)cc1Br | inactive | Active | Active | Active | – | – | –
3 | COC1=C(Br)[C@@H](O)[C@]2(C=C1Br)CC(C(=O)NCCCOc1c(Br)cc(C/C(=N\O)C(=O)NCCc3cnc(N)[nH]3)cc1Br)=NO2 | inactive | Active | Active | Active | – | – | –
4 | CCOC1(CCCNC(=O)C2=NO[C@@]3(C=C(Br)C(OC)=C(Br)[C@H]3O)C2)N=C(N)NC1=O (mixture of isomers) | inactive | Active | Active | Active | – | – | –
5 | COC1=C(Br)[C@@H](O)[C@]2(C=C1Br)CC(C(=O)NCCc1cc(Br)c(O)c(Br)c1)=NO2 | inactive | Active | – | Active | 0.31 | – | –
6 | COC1=C(Br)[C@@H](O)[C@]2(C=C1Br)CC(C(=O)NCCCOc1c(Br)cc(CC(N)C(=O)O)cc1Br)=NO2 (some centres not stated) | inactive | Active | Active | Active | – | – | –
7 | COC1=C(Br)[C@@H](O)[C@]2(C=C1Br)CC(C(N)=O)=NO2 | inactive | Active | Active | Active | – | – | –
8 | COC1=C(Br)[C@@H](O)[C@]2(C=C1Br)CC(C(=O)NCCCOc1c(Br)cc(CCN)cc1Br)=NO2 | inactive | Active | Active | Active | – | – | –
9 | COC1=C(Br)[C@@H](O)[C@]2(C=C1Br)CC(C(=O)NCCc1ccc(O)c(Br)c1)=NO2 | inactive | Active | – | Active | 0.31 | – | –
10 | COC1=C(Br)[C@@H](O)[C@]2(C=C1Br)CC(C(=O)NCCCC(=O)O)=NO2 | inactive | Active | Active | Active | – | – | –
11 | CN[C@H](CC(C)C)C(=O)N[C@H]1C(=O)N[C@@H](CC(N)=O)C(=O)N[C@H]2C(=O)N[C@H]3C(=O)N[C@H](C(=O)N[C@H](C(=O)O)c4cc(O)cc(O)c4-c4cc3ccc4O)[C@H](O)c3ccc(c(Cl)c3)Oc3cc2cc(c3O[C@@H]2O[C@H](CO)[C@@H](O)[C@H](O)[C@H]2O[C@H]2C[C@](C)(N)[C@H](O)[C@H](C)O2)Oc2ccc(cc2Cl)[C@H]1O [VANCOMYCIN] | – | – | – | – | – | 0.63 | 0.63
